{
  "source": "ChEMBL document CHEMBL1125303",
  "about": "“Truncated, branched, and/or cyclic analogues of neuropeptide Y: importance of the pancreatic peptide fold in the design of specific Y2 receptor ligands” (J Med Chem, 1992)",
  "key": {"[1]": {"target": "T1, Neuropeptide Y receptor type 2 (Homo sapiens, UniProt P49146)", "T1 sequence (P49146 whole entry)": "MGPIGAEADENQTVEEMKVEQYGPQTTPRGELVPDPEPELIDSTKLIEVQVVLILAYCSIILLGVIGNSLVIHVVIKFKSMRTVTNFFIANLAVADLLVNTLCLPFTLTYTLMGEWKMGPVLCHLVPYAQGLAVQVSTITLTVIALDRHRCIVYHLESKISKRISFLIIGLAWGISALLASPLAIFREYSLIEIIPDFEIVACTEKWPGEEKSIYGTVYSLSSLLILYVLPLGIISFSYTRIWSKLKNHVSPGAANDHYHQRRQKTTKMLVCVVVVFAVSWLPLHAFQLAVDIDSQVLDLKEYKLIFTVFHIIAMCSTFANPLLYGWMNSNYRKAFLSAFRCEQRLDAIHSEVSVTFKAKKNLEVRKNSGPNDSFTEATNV", "assay": "Displacement of l25I-PYY from Neuropeptide Y receptor type 2 of human neuroblastoma SK-N-BE cells", "assay_type": "cell-based", "procedure,_shortened": "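Intact SK-N-BE(2) cells (Y2) were grown in DME:F12 with 10% FCS, then plated at 10⁶ cells/well on poly(Lys-Ala)-coated wells and used after 1 day. Cells were washed cold, lysed and gamma-counted. Triplicates; Kd fitted with LIGAND.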"}, "[2]": {"target": "T2, Neuropeptide Y receptor type 1 (Homo sapiens, UniProt P25929)", "T2 sequence (P25929 whole entry)": "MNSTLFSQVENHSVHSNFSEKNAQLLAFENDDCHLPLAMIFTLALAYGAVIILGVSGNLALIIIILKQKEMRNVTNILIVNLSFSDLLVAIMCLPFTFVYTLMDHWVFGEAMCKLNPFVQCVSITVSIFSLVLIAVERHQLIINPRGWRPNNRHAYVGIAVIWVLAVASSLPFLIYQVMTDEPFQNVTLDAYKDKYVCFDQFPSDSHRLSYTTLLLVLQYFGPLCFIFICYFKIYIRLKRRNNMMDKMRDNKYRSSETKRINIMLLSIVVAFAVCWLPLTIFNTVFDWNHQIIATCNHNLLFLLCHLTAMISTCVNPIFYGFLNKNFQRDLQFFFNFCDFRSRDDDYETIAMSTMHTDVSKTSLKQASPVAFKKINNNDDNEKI", "assay": "Displacement of l25I-PYY from Neuropeptide Y receptor type 1 of human neuroblastoma SK-N-MC cells", "assay_type": "cell-based", "procedure,_shortened": "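Intact SK-N-MC cells (Y1) were grown in MEM with 10% FCS, then plated at 10⁶ cells/well on poly(Lys-Ala)-coated wells and used after 2 days. Cells were washed cold, lysed and gamma-counted. Triplicates; Kd fitted with LIGAND.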"}},
  "note": "Positions of bridges follow the written chain, without caps; N, C: chain ends. Non-standard residues stand in square brackets, D forms with d. Residues, ends and D or L forms follow the SMILES beside them. Orn = NCCC[C@H](N)C(=O)O; Dap = NC[C@H](N)C(=O)O",
  "data": [
    {"smiles": "CC[C@H](C)[C@H](NC(=O)[C@H](Cc1ccc(O)cc1)NC(=O)[C@H](Cc1c[nH]cn1)NC(=O)[C@H](CCCN=C(N)N)NC(=O)[C@H](CC(C)C)NC(=O)[C@H](C)NC(=O)[C@H](CO)NC(=O)[C@H](Cc1ccc(O)cc1)NC(=O)[C@H](Cc1ccc(O)cc1)NC(=O)[C@H](CCCN=C(N)N)NC(=O)[C@H](C)N)C(=O)N[C@@H](CC(N)=O)C(=O)N[C@H]1CCCCNC(=O)CC[C@@H](C(=O)N[C@@H](CCCN=C(N)N)C(=O)N[C@@H](Cc2ccc(O)cc2)C(N)=O)NC(=O)[C@H](CCCN=C(N)N)NC(=O)[C@H]([C@@H](C)O)NC(=O)[C@H]([C@@H](C)CC)NC1=O", "note": "(H-ARYYSALRHYINKITRERY-NH2; lactam 13-17)", "values": [
      {"measurement": "Kd", "setting": "[1]; sk-n-be", "value": 360, "unit": "nM"},
      {"measurement": "Kd", "setting": "[2]; sk-n-mc", "value": "> 1000", "unit": "nM"}
    ]},
    {"smiles": "CC[C@H](C)[C@H](NC(=O)[C@H](Cc1ccc(O)cc1)NC(=O)[C@H](Cc1cnc[nH]1)NC(=O)[C@H](CCCNC(=N)N)NC(=O)[C@H](CC(C)C)NC(=O)[C@H](C)NC(=O)[C@H](CO)NC(=O)[C@H](Cc1ccc(O)cc1)NC(=O)[C@H](Cc1ccc(O)cc1)NC(=O)[C@H](CCCNC(=N)N)NC(=O)[C@H](C)N)C(=O)N[C@@H](CC(N)=O)C(=O)N[C@H]1CCCNC(=O)CC[C@@H](C(=O)N[C@@H](CCCNC(=N)N)C(=O)N[C@@H](Cc2ccc(O)cc2)C(N)=O)NC(=O)[C@H](CCCNC(=N)N)NC(=O)[C@H]([C@@H](C)O)NC(=O)[C@H]([C@@H](C)CC)NC1=O", "note": "(H-ARYYSALRHYIN[Orn]ITRERY-NH2; lactam 13-17)", "values": [
      {"measurement": "Kd", "setting": "[1]; sk-n-be", "value": 950, "unit": "nM"},
      {"measurement": "Kd", "setting": "[2]; sk-n-mc", "value": "> 1000", "unit": "nM"}
    ]},
    {"smiles": "CC[C@H](C)[C@@H]1NC(=O)[C@H](Cc2ccc(O)cc2)NC(=O)[C@H](Cc2c[nH]cn2)NC(=O)[C@H](CCCNC(=N)N)NC(=O)[C@H](CC(C)C)NC(=O)[C@@H](C)NC(=O)[C@@H]2CCCN2C(=O)[C@H](CCCCN)NC(=O)[C@H](CO)NC(=O)[C@@H](NC(=O)[C@@H](N)Cc2ccc(O)cc2)CCC(=O)NC[C@H](C(=O)N[C@H](C(=O)N[C@H](C(=O)N[C@@H](CCCNC(=N)N)C(=O)N[C@@H](CCC(N)=O)C(=O)N[C@@H](CCCNC(=N)N)C(=O)N[C@@H](Cc2ccc(O)cc2)C(N)=O)[C@@H](C)O)[C@@H](C)CC)NC(=O)[C@H](CC(N)=O)NC1=O", "values": [
      {"measurement": "Kd", "setting": "[2]; sk-n-mc", "value": "> 1000", "unit": "nM"}
    ]},
    {"smiles": "CC[C@H](C)[C@H](NC(=O)[C@H](Cc1ccc(O)cc1)NC(=O)[C@H](Cc1cnc[nH]1)NC(=O)[C@H](CCCNC(=N)N)NC(=O)[C@H](CC(C)C)NC(=O)[C@H](C)NC(=O)[C@H](CO)NC(=O)[C@H](Cc1ccc(O)cc1)NC(=O)[C@H](Cc1ccc(O)cc1)NC(=O)[C@H](CCCNC(=N)N)NC(=O)[C@H](C)N)C(=O)N[C@@H](CC(N)=O)C(=O)N[C@H]1CNC(=O)CC[C@@H](C(=O)N[C@@H](CCCNC(=N)N)C(=O)N[C@@H](Cc2ccc(O)cc2)C(N)=O)NC(=O)[C@H](CCCNC(=N)N)NC(=O)[C@H]([C@@H](C)O)NC(=O)[C@H]([C@@H](C)CC)NC1=O", "note": "(H-ARYYSALRHYIN[Dap]ITRERY-NH2; lactam 13-17)", "values": [
      {"measurement": "Kd", "setting": "[1]; sk-n-be", "value": 590, "unit": "nM"},
      {"measurement": "Kd", "setting": "[2]; sk-n-mc", "value": "> 1000", "unit": "nM"}
    ]},
    {"smiles": "CC[C@H](C)[C@H](NC(=O)[C@H](Cc1ccc(O)cc1)NC(=O)[C@@H](C)NC(=O)[C@@H]1CCCN1C(=O)[C@@H](N)Cc1ccc(O)cc1)C(=O)N[C@@H](CC(N)=O)C(=O)N[C@@H](CC(C)C)C(=O)N[C@H](C(=O)N[C@H](C(=O)N[C@@H](CCCN=C(N)N)C(=O)N[C@@H](CCC(N)=O)C(=O)N[C@@H](CCCN=C(N)N)C(=O)N[C@@H](Cc1ccc(O)cc1)C(N)=O)[C@@H](C)O)[C@@H](C)CC", "values": [
      {"measurement": "Kd", "setting": "[1]; sk-n-be", "value": 120, "unit": "nM"}
    ]},
    {"smiles": "CC[C@H](C)[C@H](NC(=O)[C@H](CC(C)C)NC(=O)[C@H](CC(N)=O)NC(=O)[C@@H](NC(=O)[C@H]1CNC(=O)CC[C@H](NC(=O)[C@@H](N)Cc2ccc(O)cc2)C(=O)N[C@@H](CO)C(=O)N[C@@H](CCCCN)C(=O)N2CCC[C@H]2C(=O)N[C@H](C)C(=O)N[C@@H](CC(C)C)C(=O)N[C@@H](CCCNC(=N)N)C(=O)N[C@@H](Cc2cnc[nH]2)C(=O)N1)[C@@H](C)CC)C(=O)N[C@H](C(=O)N[C@@H](CCCNC(=N)N)C(=O)N[C@@H](CCC(N)=O)C(=O)N[C@@H](CCCNC(=N)N)C(=O)N[C@@H](Cc1ccc(O)cc1)C(N)=O)[C@@H](C)O", "values": [
      {"measurement": "Kd", "setting": "[1]; sk-n-be", "value": 3.6, "unit": "nM"},
      {"measurement": "Kd", "setting": "[2]; sk-n-mc", "value": "> 1000", "unit": "nM"}
    ]},
    {"smiles": "CC[C@H](C)[C@@H]1NC(=O)[C@H](Cc2ccc(O)cc2)NC(=O)[C@@H](C)NC(=O)[C@@H]2CCCN2C(=O)[C@@H](N)CCC(=O)NC[C@H](C(=O)N[C@H](C(=O)N[C@H](C(=O)N[C@@H](CCCNC(=N)N)C(=O)N[C@@H](CCC(N)=O)C(=O)N[C@@H](CCCNC(=N)N)C(=O)N[C@@H](Cc2ccc(O)cc2)C(N)=O)[C@@H](C)O)[C@@H](C)CC)NC(=O)[C@H](CC(N)=O)NC1=O", "values": [
      {"measurement": "Kd", "setting": "[1]", "value": "> 1000", "unit": "nM"},
      {"measurement": "Kd", "setting": "[2]", "value": "> 1000", "unit": "nM"}
    ]},
    {"smiles": "CC[C@H](C)[C@H](NC(=O)[C@H](Cc1ccc(O)cc1)NC(=O)[C@H](Cc1c[nH]cn1)NC(=O)[C@H](CCCNC(=N)N)NC(=O)[C@H](CC(C)C)NC(=O)[C@H](C)NC(=O)[C@H](CO)NC(=O)[C@H](Cc1ccc(O)cc1)NC(=O)[C@H](Cc1ccc(O)cc1)NC(=O)[C@H](CCCNC(=N)N)NC(=O)[C@H](C)N)C(=O)N[C@@H](CC(N)=O)C(=O)N[C@@H](CC(C)C)C(=O)N[C@H](C(=O)N[C@H](C(=O)N[C@H]1CCCCNC(=O)CC[C@@H](C(N)=O)NC(=O)[C@H](CCCNC(=N)N)NC(=O)[C@H](CCC(N)=O)NC1=O)[C@@H](C)O)[C@@H](C)CC", "note": "(H-ARYYSALRHYINLITKQRE-NH2; lactam 16-19)", "values": [
      {"measurement": "Kd", "setting": "[2]", "value": "> 1000", "unit": "nM"}
    ]}
  ]
}
